# Laboratory results published in ChEMBL document CHEMBL1921704, “Discovery of N-aryl-2-acylindole human glucagon receptor antagonists” (Bioorg Med Chem Lett, 2011).
# Calls of active or inactive are those of the source. The calls are words filed in the database; no cut-off is given here.
# Columns and labels:
# Glucagon receptor [1] = biological target: T1, Glucagon receptor (Homo sapiens, UniProt P47871); assay: Antagonist activity at human glucagon receptor expressed in CHO cells assessed as inhibition of forskolin/glucagon-induced cAMP production preincubated for 30 mins before glucagon challenge measured after 30 mins using [125I]-cAMP by liquid scintillation counting; format: functional, cell-based
# T1 sequence (P47871 whole entry): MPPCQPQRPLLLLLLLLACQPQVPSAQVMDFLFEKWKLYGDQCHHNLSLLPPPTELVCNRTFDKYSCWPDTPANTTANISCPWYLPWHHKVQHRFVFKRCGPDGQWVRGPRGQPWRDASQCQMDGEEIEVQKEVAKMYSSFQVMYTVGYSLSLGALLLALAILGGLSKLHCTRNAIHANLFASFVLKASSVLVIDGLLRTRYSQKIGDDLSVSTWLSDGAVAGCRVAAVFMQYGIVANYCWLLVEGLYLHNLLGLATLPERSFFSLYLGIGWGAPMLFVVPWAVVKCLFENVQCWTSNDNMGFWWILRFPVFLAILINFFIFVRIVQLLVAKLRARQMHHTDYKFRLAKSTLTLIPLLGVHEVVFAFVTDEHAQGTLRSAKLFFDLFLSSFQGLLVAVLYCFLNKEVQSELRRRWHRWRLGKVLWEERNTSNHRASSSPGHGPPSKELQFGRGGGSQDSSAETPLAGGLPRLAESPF
# Procedure, shortened: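 Glucagon-induced cAMP production measured in CHO cells transfected with hGCGR. IC50 reported as the average rounded to two significant figures, with SEM when measured more than once.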
# Glucagon receptor [2] = biological target: T1, Glucagon receptor; assay: Displacement of [125I]-glucagon from human glucagon receptor expressed in CHO cells after 4 to 12 hrs by scintillation proximity assay; format: cell-based
# Procedure, shortened: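 Scintillation proximity assay on membranes from CHO cells expressing hGCGR, measuring inhibition of ¹²⁵I-labelled glucagon binding. IC50 reported as the average rounded to two significant figures, with standard error of the mean when more than one measurement was made.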
# [3] = Oral bioavailability in rat at 2 mg/kg; format: ADME, organism-based; conditions: in vivo
# Procedure, shortened: (§1)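 Rat PK with dosing at 1 mg/kg IV and 2 mg/kg PO, vehicle DMSO/water/PEG400 15:35:55. Parameters were plasma clearance, Vd, t1/2, dose-normalised PO AUC and Cmax, and %F.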
# [4] = Volume of distribution in rat at 1 mg/kg, iv and 2 mg/kg, po; format: ADME, organism-based; conditions: in vivo; procedure, shortened: as §1
# Rattus norvegicus [5] = assay: Dose normalised AUC in rat at 2 mg/kg, po; format: ADME, organism-based; design: dose 2 mg/kg, route oral; conditions: in vivo; procedure, shortened: as §1
# Rattus norvegicus [6] = assay: Dose normalised Cmax in rat at 1 mg/kg, iv and 2 mg/kg, po; format: ADME, organism-based; conditions: in vivo; procedure, shortened: as §1
# [7] = Half life in rat at 1 mg/kg, iv and 2 mg/kg, po; format: ADME, organism-based; conditions: in vivo; procedure, shortened: as §1
# [8] = Plasma clearance in rat at 1 mg/kg, iv and 2 mg/kg, po; format: ADME, organism-based; procedure, shortened: as §1
# [9] = Clearance in rat; format: ADME, organism-based; conditions: in vivo; procedure, shortened: as §1
# [10] = Oral bioavailability in rat; format: ADME, organism-based; conditions: in vivo; procedure, shortened: as §1
# Cytochrome P450 3A4 = Cytochrome P450 3A4 (Homo sapiens, UniProt P08684); assay: Inhibition of CYP3A4; format: ADME
# Chain of Cytochrome P450 3A4 (P08684 whole entry): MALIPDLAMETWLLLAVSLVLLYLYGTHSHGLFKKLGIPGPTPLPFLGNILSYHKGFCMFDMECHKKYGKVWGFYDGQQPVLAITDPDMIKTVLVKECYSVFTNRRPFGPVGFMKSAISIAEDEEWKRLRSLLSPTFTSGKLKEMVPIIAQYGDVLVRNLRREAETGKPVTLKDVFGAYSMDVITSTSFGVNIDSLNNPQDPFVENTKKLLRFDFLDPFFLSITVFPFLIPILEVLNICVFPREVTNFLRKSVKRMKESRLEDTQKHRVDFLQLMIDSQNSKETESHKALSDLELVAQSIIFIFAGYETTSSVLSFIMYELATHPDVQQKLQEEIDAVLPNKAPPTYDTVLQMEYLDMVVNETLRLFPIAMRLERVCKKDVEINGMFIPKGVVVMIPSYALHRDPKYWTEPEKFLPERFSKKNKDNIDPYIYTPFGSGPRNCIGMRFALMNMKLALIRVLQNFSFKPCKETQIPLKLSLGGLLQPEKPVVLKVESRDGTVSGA
# Rattus norvegicus [11] = assay: Toxicity in rat assessed as tolerability at 100 mg/kg/day after 8 days; format: organism-based; conditions: in vivo, 192 h
# Cytochrome P450 2C9 = Cytochrome P450 2C9 (Homo sapiens, UniProt P11712); assay: Inhibition of CYP2C9; format: ADME
# Chain of Cytochrome P450 2C9 (P11712 whole entry): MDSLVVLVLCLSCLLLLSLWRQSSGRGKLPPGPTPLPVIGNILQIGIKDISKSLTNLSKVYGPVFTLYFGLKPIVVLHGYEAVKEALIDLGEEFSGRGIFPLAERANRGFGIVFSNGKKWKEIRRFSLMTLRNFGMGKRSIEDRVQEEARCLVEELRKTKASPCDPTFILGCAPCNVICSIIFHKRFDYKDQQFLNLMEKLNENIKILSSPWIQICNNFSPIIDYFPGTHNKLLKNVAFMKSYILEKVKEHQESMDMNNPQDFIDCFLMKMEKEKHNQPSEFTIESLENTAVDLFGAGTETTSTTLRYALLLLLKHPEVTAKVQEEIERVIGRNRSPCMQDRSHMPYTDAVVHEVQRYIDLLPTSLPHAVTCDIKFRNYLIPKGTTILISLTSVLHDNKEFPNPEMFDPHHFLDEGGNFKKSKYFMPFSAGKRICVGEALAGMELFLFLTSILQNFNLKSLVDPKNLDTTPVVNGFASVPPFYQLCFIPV
# Liver microsomes [12] = assay: Stability of the compound in human liver microsomes assessed as racemization at 10 uM after 60 mins by chiral HPLC analysis; format: ADME, Microsome; conditions: 1 h
# [13] = biological target: Glucagon-like peptide 1 receptor (Homo sapiens, UniProt P43220); assay: Antagonist activity at human GLP1 receptor assessed as inhibition of cAMP production; format: functional
# Chain of Glucagon-like peptide 1 receptor (P43220 whole entry): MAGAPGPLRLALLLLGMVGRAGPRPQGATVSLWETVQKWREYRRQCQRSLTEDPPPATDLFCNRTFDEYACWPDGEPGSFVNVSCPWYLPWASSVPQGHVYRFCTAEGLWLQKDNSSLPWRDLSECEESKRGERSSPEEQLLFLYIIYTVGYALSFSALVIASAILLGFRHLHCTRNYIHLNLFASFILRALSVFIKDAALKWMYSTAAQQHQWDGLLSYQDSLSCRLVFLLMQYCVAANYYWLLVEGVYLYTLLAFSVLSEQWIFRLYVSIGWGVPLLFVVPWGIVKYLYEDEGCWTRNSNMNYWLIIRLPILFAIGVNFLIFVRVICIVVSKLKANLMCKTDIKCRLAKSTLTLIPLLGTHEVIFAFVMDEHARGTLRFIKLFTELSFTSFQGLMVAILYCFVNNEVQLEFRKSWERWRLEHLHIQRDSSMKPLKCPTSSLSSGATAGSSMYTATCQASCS
# Rattus norvegicus [14] = assay: Stability of the compound in bile duct cannulated rat assessed as racemization at 2 mg/kg, iv by chiral HPLC analysis; format: ADME, organism-based; design: dose 2 mg/kg, route intravenous; conditions: in vivo
# Procedure, shortened: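 Radiolabelled compound given IV at 2 mg/kg to bile-duct-cannulated rats. Excreted parent compound analysed by chiral HPLC for racemization.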
# Plasma = assay: Protein binding in Sprague-Dawley rat plasma at 20 mg/kg, po after 2 to 24 hrs; format: ADME, organism-based; design: dose 20 mg/kg, route oral; conditions: in vivo
# Procedure, shortened: (§2)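 Radiolabelled analog given orally at 20 mg/kg to Sprague-Dawley rats. Irreversible binding to plasma and liver proteins measured at 2, 6 and 24 h post dose.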
# Mus musculus [15] = assay: Antidiabetic activity in human glucagon receptor transgenic mouse assessed as inhibition of glucagon-induced glucose excursion at 30 mg/kg, po administered 60 mins after glucagon challenge by glucometry; format: functional, organism-based; design: dose 30 mg/kg; conditions: in the assay text read “60 mins before glucagon challenge” for “60 mins after glucagon challenge”
# Procedure, shortened: (§3)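 Oral dosing to mice expressing human glucagon receptor, followed 60 min later by IP glucagon injection. Read-out was the glucagon-induced blood glucose excursion.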
# [16] = Oral bioavailability in dog at 2 mg/kg; format: ADME, organism-based, Canis lupus familiaris; conditions: in vivo
# [17] = Half life in dog at 0.5 mg/kg, iv and 2 mg/kg, po; format: ADME, organism-based, Canis lupus familiaris; conditions: in vivo
# [18] = Chemical stability of the compound in 1:1 mixtures of dioxane and buffered solutions at pH 2 to pH 10 assessed as racemization at 40 degree celsius after 24 hrs by chiral HPLC analysis; format: physicochemical; conditions: buffer, pH 2, 24 h
# [19] = Volume of distribution in dog at 0.5 mg/kg, iv and 2 mg/kg, po; format: ADME, organism-based, Canis lupus familiaris; conditions: in vivo
# Mus musculus [20] = assay: Antidiabetic activity in human glucagon receptor transgenic ob/ob mouse hyperglycemic model assessed as reduction in ambient glucose level at 1 mg/kg, po over 6 hrs period; format: functional, organism-based; design: dose 1 mg/kg
# Procedure, shortened: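 Model was transgenic ob/ob/hGCGR diabetic mice. Ambient glucose was followed over 6 h after a single oral dose.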
# [21] = biological target: T2, Gastric inhibitory polypeptide receptor (Homo sapiens, UniProt P48546); assay: Antagonist activity at human GIP receptor assessed as inhibition of cAMP production; format: functional
# T2 sequence (P48546 whole entry): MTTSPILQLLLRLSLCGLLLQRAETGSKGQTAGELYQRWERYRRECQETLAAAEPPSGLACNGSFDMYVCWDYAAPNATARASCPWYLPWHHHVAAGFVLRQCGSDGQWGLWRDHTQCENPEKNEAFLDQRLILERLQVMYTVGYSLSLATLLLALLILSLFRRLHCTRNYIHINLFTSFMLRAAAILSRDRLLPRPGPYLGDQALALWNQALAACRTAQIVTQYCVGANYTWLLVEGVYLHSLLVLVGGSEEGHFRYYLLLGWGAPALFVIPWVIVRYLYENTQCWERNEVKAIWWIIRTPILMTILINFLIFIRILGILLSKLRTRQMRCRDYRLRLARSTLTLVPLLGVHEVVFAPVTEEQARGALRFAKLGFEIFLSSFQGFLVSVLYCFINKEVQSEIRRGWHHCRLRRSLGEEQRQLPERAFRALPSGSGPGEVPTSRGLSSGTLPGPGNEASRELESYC
# Canis familiaris [22] = assay: Dose normalised Cmax in dog at 0.5 mg/kg, iv and 2 mg/kg, po; format: ADME, organism-based, Canis lupus familiaris; conditions: in vivo
# Mus musculus [23] = assay: Antidiabetic activity in human glucagon receptor transgenic mouse assessed as inhibition of glucagon-induced glucose excursion at 3 mg/kg, po administered 60 mins after glucagon challenge by glucometry; format: functional, organism-based; design: dose 3 mg/kg; conditions: in the assay text read “60 mins before glucagon challenge” for “60 mins after glucagon challenge”; procedure, shortened: as §3
# [24] = Plasma clearance in dog at 0.5 mg/kg, iv and 2 mg/kg, po; format: ADME, organism-based, Canis lupus familiaris
# Mus musculus [25] = assay: Antidiabetic activity in human glucagon receptor transgenic mouse assessed as inhibition of glucagon-induced glucose excursion at 10 mg/kg, po administered 60 mins after glucagon challenge by glucometry; format: functional, organism-based; design: dose 10 mg/kg; conditions: in the assay text read “60 mins before glucagon challenge” for “60 mins after glucagon challenge”; procedure, shortened: as §3
# Cytochrome P450 2D6 = Cytochrome P450 2D6 (Homo sapiens, UniProt P10635); assay: Inhibition of CYP2D6; format: ADME
# Chain of Cytochrome P450 2D6 (P10635 whole entry): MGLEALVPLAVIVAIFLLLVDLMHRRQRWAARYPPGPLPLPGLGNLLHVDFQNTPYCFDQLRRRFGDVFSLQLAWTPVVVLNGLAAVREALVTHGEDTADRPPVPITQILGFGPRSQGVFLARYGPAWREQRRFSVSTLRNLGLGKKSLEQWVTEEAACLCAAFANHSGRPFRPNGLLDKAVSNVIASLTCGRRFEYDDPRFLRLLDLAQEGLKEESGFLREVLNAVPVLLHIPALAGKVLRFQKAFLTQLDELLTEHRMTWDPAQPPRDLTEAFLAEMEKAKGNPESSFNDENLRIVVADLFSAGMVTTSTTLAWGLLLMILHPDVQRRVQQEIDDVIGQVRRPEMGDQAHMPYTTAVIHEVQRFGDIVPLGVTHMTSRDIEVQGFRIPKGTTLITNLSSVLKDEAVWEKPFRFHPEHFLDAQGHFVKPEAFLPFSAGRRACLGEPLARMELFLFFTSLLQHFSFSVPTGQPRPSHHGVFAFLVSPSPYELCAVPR
# Liver = assay: Protein binding in Sprague-Dawley rat liver at 20 mg/kg, po after 2 to 24 hrs; format: ADME, organism-based; design: dose 20 mg/kg, route oral; conditions: in vivo; procedure, shortened: as §2
# Canis familiaris [26] = assay: Dose normalised AUC in dog at 2 mg/kg, po; format: ADME, organism-based, Canis lupus familiaris; design: dose 2 mg/kg, route oral; conditions: in vivo
# Liver microsomes [27] = assay: Protein binding in human liver microsomes at 10 uM after 60 mins; format: ADME, Microsome; conditions: 1 h
# Procedure, shortened: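 Tritium-labelled analog incubated with human and rat liver microsomes for 60 min at 37 °C, then irreversible protein binding measured.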
smiles,measurement,setting,value
"CCCC(Cc1ccc(C(=O)NCCC(=O)O)cc1)C(=O)c1cc2cc(Cl)ccc2n1-c1cccc(F)c1 (single isomer, unassigned)",IC50,Glucagon receptor [1],150 nM
same,IC50,Glucagon receptor [2],47 nM
O=C(O)CCNC(=O)c1ccc(C[C@H](CC2CC2)C(=O)c2cc3cc(Cl)ccc3n2-c2cccc(C(F)(F)F)c2)cc1,IC50,Glucagon receptor [1],55 nM
same,IC50,Glucagon receptor [2],37 nM
"CCCC(Cc1ccc(C(=O)NCCC(=O)O)cc1)C(=O)c1cc2cc(Cl)ccc2n1-c1ccc(OC(F)(F)F)cc1 (single isomer, unassigned)",IC50,Glucagon receptor [1],45 nM
same,IC50,Glucagon receptor [2],28 nM
CCC[C@@H](Cc1ccc(C(=O)NCCC(=O)O)cc1)C(=O)c1cc2cc(Cl)ccc2n1-c1cccc(C(F)(F)F)n1,IC50,Glucagon receptor [1],34 nM
same,bioavailability,[3],9.1%
same,Vd,[4],0.9 L/kg
same,IC50,Glucagon receptor [2],9.2 nM
same,AUC/dose,Rattus norvegicus [5],0.15 µM·h
same,Cmax/dose,Rattus norvegicus [6],70 nM
same,half-life,[7],1.1 h
same,clearance,[8],24 mL/min/kg
O=C(Nc1nnn[nH]1)c1ccc(Cn2c(C(=O)c3ccc(OC(F)(F)F)cc3)cc3ccc(C(F)(F)F)cc32)cc1,clearance,[9],10 mL/min/kg
same,bioavailability,[10],40%
same,IC50,Glucagon receptor [2],51 nM
"CCCC(Cc1ccc(C(=O)NCCC(=O)O)cc1)C(=O)c1cc2cc(Cl)ccc2n1-c1ccc(Cl)c(C(F)(F)F)c1 (single isomer, unassigned)",IC50,Glucagon receptor [1],17 nM
same,bioavailability,[3],17%
same,Vd,[4],0.84 L/kg
same,IC50,Glucagon receptor [2],12 nM
same,AUC/dose,Rattus norvegicus [5],0.52 µM·h
same,Cmax/dose,Rattus norvegicus [6],150 nM
same,half-life,[7],1.3 h
same,clearance,[8],9.2 mL/min/kg
"CCCC(Cc1ccc(C(=O)NCCC(=O)O)cc1)C(=O)c1cc2cc(Cl)ccc2n1-c1ccc(C(C)(C)C)cc1 (single isomer, unassigned)",clearance,[9],4.7 mL/min/kg
same,IC50,Glucagon receptor [1],52 nM
same,bioavailability,[10],38%
same,IC50,Glucagon receptor [2],52 nM
"CCCC(Cc1ccc(C(=O)NCCC(=O)O)cc1)C(=O)c1cc2cc(Cl)ccc2n1-c1cnc2ccccc2c1 (single isomer, unassigned)",IC50,Glucagon receptor [1],718 nM
same,IC50,Glucagon receptor [2],58 nM
CCCCC[C@@H](Cc1ccc(C(=O)NCCC(=O)O)cc1)C(=O)c1cc2cc(Cl)ccc2n1-c1cccc(C(F)(F)F)c1,IC50,Cytochrome P450 3A4,> 11000 nM
same,Activity,Rattus norvegicus [11],Non-toxic
same,IC50,Cytochrome P450 2C9,> 11000 nM
same,Stability,Liver microsomes [12],Stable
same,IC50,Glucagon receptor [1],12 nM
same,bioavailability,[3],33%
same,IC50,[13],> 10000 nM
same,Stability,Rattus norvegicus [14],Stable
same,PPB,Plasma,Not Active
same,Activity,Mus musculus [15],Active
same,bioavailability,[16],60%
same,half-life,[17],2.7 h
same,Stability,[18],Stable
same,Vd,[19],0.32 L/kg
same,Vd,[4],0.98 L/kg
same,Activity,Mus musculus [20],Active
same,IC50,[21],1400 nM
same,IC50,Glucagon receptor [2],10 nM
same,Cmax/dose,Canis familiaris [22],840 nM
same,Activity,Mus musculus [23],Active
same,clearance,[24],3.8 mL/min/kg
same,Activity,Mus musculus [25],Active
same,AUC/dose,Rattus norvegicus [5],1.46 µM·h
same,Cmax/dose,Rattus norvegicus [6],330 nM
same,half-life,[7],1.9 h
same,IC50,Cytochrome P450 2D6,> 11000 nM
same,PB,Liver,Not Active
same,AUC/dose,Canis familiaris [26],4.2 µM·h
same,PB,Liver microsomes [27],Not Active
same,clearance,[8],6.8 mL/min/kg
CCC[C@@H](Cc1ccc(C(=O)NCCC(=O)O)cc1)C(=O)c1cc2cc(Cl)ccc2n1-c1cccc(C(F)(F)F)c1,IC50,Glucagon receptor [1],55 nM
same,bioavailability,[3],42%
same,Vd,[4],1.5 L/kg
same,IC50,Glucagon receptor [2],17 nM
same,AUC/dose,Rattus norvegicus [5],0.85 µM·h
same,Cmax/dose,Rattus norvegicus [6],250 nM
same,half-life,[7],1.7 h
same,clearance,[8],14.2 mL/min/kg
CCCC[C@@H](Cc1ccc(C(=O)NCCC(=O)O)cc1)C(=O)c1cc2cc(Cl)ccc2n1-c1cccc(C(F)(F)F)c1,IC50,Glucagon receptor [1],42 nM
same,IC50,Glucagon receptor [2],16 nM
"CCCC(Cc1ccc(C(=O)NCCC(=O)O)cc1)C(=O)c1cc2cc(Cl)ccc2n1-c1cc(C)cc(C)c1 (single isomer, unassigned)",IC50,Glucagon receptor [2],120 nM
CCCCC[C@@H](Cc1ccc(C(=O)NCCC(=O)O)cc1)C(=O)c1cc2cc(C)ccc2n1-c1cccc(C(F)(F)F)c1,IC50,Glucagon receptor [1],24 nM
same,IC50,Glucagon receptor [2],12 nM
